CHRM5 PAM: positive allosteric modulators of human muscarinic M5 receptor; P08912; CHO-K1 hM5, Fluo-8 calcium, ACh EC20 PAM; 0% = ACh EC20, 100% = ACh EC100; activation, % at 3 µM; actives 0.3% (n = 360,000);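 active = activation above the run cutoff, the mean activation of all test compounds plus 3 SD, cut at about 18% in these data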
Target sequence (P08912 whole entry, looked up): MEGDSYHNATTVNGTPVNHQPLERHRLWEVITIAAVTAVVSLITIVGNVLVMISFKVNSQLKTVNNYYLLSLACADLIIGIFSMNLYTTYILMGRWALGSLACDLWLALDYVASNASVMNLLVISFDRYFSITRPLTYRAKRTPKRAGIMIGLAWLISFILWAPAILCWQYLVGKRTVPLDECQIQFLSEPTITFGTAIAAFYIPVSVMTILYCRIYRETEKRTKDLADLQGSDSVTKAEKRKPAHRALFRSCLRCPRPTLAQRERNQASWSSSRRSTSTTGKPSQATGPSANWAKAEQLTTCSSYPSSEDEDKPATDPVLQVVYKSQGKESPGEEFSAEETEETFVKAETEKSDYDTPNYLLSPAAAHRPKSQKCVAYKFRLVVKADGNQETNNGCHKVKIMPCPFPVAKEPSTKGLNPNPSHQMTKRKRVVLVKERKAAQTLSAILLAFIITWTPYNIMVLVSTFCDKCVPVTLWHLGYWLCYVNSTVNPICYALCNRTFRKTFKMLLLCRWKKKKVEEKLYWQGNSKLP
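Probe or stimulus: acetylcholine, EC20 level; Assay system: human M5 receptor in CHO-K1 cells; Schedule: compound preincubation 140 s before EC20 acetylcholine addition; Technique: intracellular calcium via Fluo-8 fluorescence; Dosing: single-point, 3 µM nominal; Read-out basis: percent activation from peak-over-basal fluorescence ratio, scaled EC20-to-EC100 acetylcholine; Repeats: one well per compound, no replicates.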
CHRM5 agonist: CHRM5 agonism in calcium assay; CHO-K1 hM5 cells, Fluo-8 calcium fluorescence; 0% DMSO wells, 100% maximal acetylcholine response; P08912; actives 0.19% (n = 360,000); AID 624037; activation, % at 3 µM;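 active = activation above the run's mean over test compounds plus 3 SD, cut at about 23% in these data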;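 note: signal is peak over basal fluorescence ratio across the kinetic read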
CHRM4 PAM: potentiates acetylcholine response at human M4 receptor | activation, % at 3 µM | AID 624126 | CHO-K1 hM4/Gqi5, Fluo-8 calcium fluorescence, ACh EC20; 0% = ACh EC20, 100% = maximal ACh | P08173 | actives 0.4% (n = 360,000);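 active = activation above its plate's cutoff, the mean activation of sample wells plus 3 SD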
CHRM4 antagonist: antagonists of human muscarinic M4 receptor (CHRM4); AID 624125; inhibition, % at 3 µM; CHO-hM4 cells, ACh EC80, Fluo-8 calcium fluorescence; P08173; actives 0.73% (n = 360,000);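 active = inhibition above its plate's cutoff, the mean inhibition of sample wells plus 3 SD, cut at about 27% in these data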;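 note: 0% = acetylcholine EC80 with DMSO and 100% = DMSO without agonist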
M5 antag: antagonists of human muscarinic M5 receptor (CHRM5) | P08912 | inhibition, % at 3 µM | actives 0.59% (n = 360,000) | AID 624040 | CHO-hM5 cells, Fluo-8 calcium fluorescence, ACh EC80;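 active = inhibition above a per-plate cutoff, the mean of that plate's test compounds plus 3 SD, cut at about 27% in these data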;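 note: 0% = acetylcholine EC80 with DMSO and 100% = DMSO without agonist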
CHRM4 agonist: agonists of human muscarinic M4 receptor (CHRM4). activation, % at 3 µM. P08173. actives 0.14% (n = 360,000). CHO-K1 hM4/Gqi5, Fluo-8 calcium fluorescence; vehicle 0%, full acetylcholine response 100%;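 active = activation above the run mean over all test wells plus 3 SD, cut at about 32% in these data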;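 note: peak over basal fluorescence ratio per well then scaled between controls; 0% = DMSO wells and 100% = acetylcholine at EC100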
Numbers without * were called inactive. Sampled rows, rich in hits. Any-hit rate of the full collection: about 1.9%.

SMILES	CHRM5 PAM	CHRM5 agonist	CHRM4 PAM	CHRM4 antagonist	M5 antag	CHRM4 agonist
O=C(NCCCn1ccnc1)C(=O)NCC(c1ccco1)N1CCN(c2ccccc2)CC1 (stereo not given)	0	-1	-6	33*	4	2
COC(=O)c1cn(NC(=O)c2cc(OC)cc(OC)c2)c(=O)c2ccccc12	-6	-3	10	4	0	2
COC(=O)C1(C(=O)OC)c2ncccc2N(S(=O)(=O)c2ccc(C)cc2)C1CC(=O)c1ccccc1 (stereo not given)	1	9	4	-2	-2	13
Cc1ccc(NC(=O)Nc2cccc([N+](=O)[O-])c2)cc1F	-16	7	-17	14	28*	12
CS(=O)(=O)N(Cc1ccc(C(=O)NN=C2CCCC2)cc1)c1ccccc1	-2	0	3	-1	3	1
CNc1cccc(-c2ccccc2CO)n1	-6	-3	6	-18	-6	2
C=CCn1c(=O)c(C(=O)Nc2ccccc2C)c(O)c2ccccc21	27*	8	-4	-16	-17	0
CC1(C(=O)NS(=O)(=O)c2ccc(Cl)s2)CCN1C(=O)c1ccc(C2CCCCC2)cc1 (stereo not given)	-1	1	-3	2	-7	0
CC(OCCN1CCCC1)(c1ccc(F)cc1)c1ccc(F)cc1	-20	-7	-38	47*	36*	4
O=c1c2cc(NC(=S)NCCCN3CCC(Cc4ccccc4)CC3)ccc2nc2n1CCCCC2	-20	3	-29	44*	14	20
COC(=O)[C@@]12C[C@@H](CC(=O)NCCC(C)C)C(=O)N(Cc3cccc4ccccc34)C1=CCC(C)(C)C2	-5	-1	6	-1	1	3
CC1CCc2c(sc(/N=C/N(C)C)c2C#N)C1 (stereo not given)	20*	-6	3	-3	-10	0
COc1ccc(-c2coc3c(C(=O)NCc4ccc(OC)c(OC)c4)cccc23)c(C)c1	-15	6	-10	37*	36*	16
CCOC(=O)c1cnc2ccc(Br)cc2c1NCCCN1CCOCC1	3	-2	40*	14	9	13
CCCCN(C=O)c1c(CC)nc2ccc(C(=O)N3CCN(S(=O)(=O)CC)CC3)cn12	4	2	1	-6	20	0
CC(C)(C)c1ccc(/C=N/NC(=S)NCc2ccccc2)cc1	-1	1	25*	-9	4	2
O=C(CSc1nnc(COc2cccc3cccnc23)o1)N1CCc2ccccc21	-9	-3	13	5	28*	1
COc1ccccc1CNc1nc(NCc2ccc3occc3c2)c2sccc2n1	-18	2	-9	22	43*	12
COc1ccc(NC(=O)NC2CCCCCCC2)cc1OC	22*	-1	17	4	-2	3
Cc1c(Cl)cccc1NC(=S)N1CCCCCC1	12	-2	5	-3	-3	0
CC(C)(C)c1cc(NC(=O)C2(C)CCN2C(=O)C2(c3ccccc3)CC2)no1 (stereo not given)	-6	0	-2	-24	2	0
Cc1ccc2c(c1)N(C(=O)CCC(=O)N1CCN(c3ccccn3)CC1)CC(C)O2 (stereo not given)	-5	0	-5	3	4	3
COc1cc(OC)cc(C2=Cc3ccccc3C(CC(=O)c3ccco3)N2c2ccc(-c3ccc(C(N)=O)cc3)cc2)c1 (stereo not given)	-1	0	1	2	4	1
CC1(C)Cc2c(sc(NC(=O)c3ccc(C(=O)c4ccccc4)cc3)c2C(N)=O)C(C)(C)N1	-8	-6	0	10	32*	16
COC(=O)CSc1ccc(S(=O)(=O)N2CCC(C)CC2)cc1[N+](=O)[O-]	13	-3	25*	-11	-2	1
O=[N+]([O-])c1cccc(COc2ccc(CN3CCOCC3)cc2)c1	-16	-3	-10	-6	10	5
CCCCNc1c(-c2ccc(SC3CCCCC3)cc2)nc2ccccn12	0	5	0	21	6	6

Assay outcomes as filed in PubChem.
